Experimental data from ChEMBL document CHEMBL3044705, “Synthesis and insecticidal activity of an oxabicyclolactone and novel pyrethroids” (2012).

Columns and labels:
Format in all cases: functional
Ascia monuste [1] = assay: Insecticidal activity against Ascia monuste orseis assessed as mortality at 10 ug applied on thoracic tergite at 25 +/- 0.5 degC and 75 +/- 5 % RH with food for 24 hr
Outline: (§1)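 Topical contact assay. Dose was expressed per mg of insect body weight: 5 μg/mg for P. americana, 10 µg/mg for A. monuste orseis, and 50 μg/mg for A. obtectus and S. zeamais. The acetone control received solvent only. Insects were held in Petri dishes in an incubator with a 12 h photoperiod. Dead and motionless insects were both counted as dead. Mean percent mortality was compared by Tukey test at the 0.05 level.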

Acanthoscelides obtectus [2] = assay: Insecticidal activity against Acanthoscelides obtectus assessed as mortality at 50 ug applied on thoracic tergite at 25 +/- 0.5 degC and 75 +/- 5 % RH without food for 24 hr; outline: as §1
Sitophilus zeamais [3] = assay: Insecticidal activity against Sitophilus zeamais assessed as mortality at 50 ug applied on thoracic tergite at 25 +/- 0.5 degC and 75 +/- 5 % RH without food for 24 hr; outline: as §1
Periplaneta americana [4] = assay: Insecticidal activity against second-instar nymph Periplaneta americana (American cockroach) assessed as mortality at 5 ug applied on thoracic tergite at 25 +/- 0.5 degC and 75 +/- 5 % RH with food for 12 hr; outline: as §1
Sitophilus zeamais [5] = assay: Insecticidal activity against Sitophilus zeamais assessed as mortality at 50 ug applied on thoracic tergite at 25 +/- 0.5 degC and 75 +/- 5 % RH without food for 12 hr; outline: as §1
Ascia monuste [6] = assay: Insecticidal activity against Ascia monuste orseis assessed as mortality at 10 ug applied on thoracic tergite at 25 +/- 0.5 degC and 75 +/- 5 % RH with food for 12 hr; outline: as §1
Acanthoscelides obtectus [7] = assay: Insecticidal activity against Acanthoscelides obtectus assessed as mortality at 50 ug applied on thoracic tergite at 25 +/- 0.5 degC and 75 +/- 5 % RH without food for 12 hr; outline: as §1
Periplaneta americana [8] = assay: Insecticidal activity against second-instar nymph Periplaneta americana (American cockroach) assessed as mortality at 5 ug applied on thoracic tergite at 25 +/- 0.5 degC and 75 +/- 5 % RH with food for 24 hr; outline: as §1

SMILES	mortality (Ascia monuste [1]) [%]	mortality (Acanthoscelides obtectus [2]) [%]	mortality (Sitophilus zeamais [3]) [%]	mortality (Periplaneta americana [4]) [%]	mortality (Sitophilus zeamais [5]) [%]	mortality (Ascia monuste [6]) [%]	mortality (Acanthoscelides obtectus [7]) [%]	mortality (Periplaneta americana [8]) [%]
CCOc1ccc(C=C[C@H]2[C@H](C(=O)OC)C2(C)C)cc1	92.5	97.5	100	75	97.5	75	97.5	
COC(=O)[C@H]1[C@H](C=Cc2c(F)c(F)c(F)c(F)c2F)C1(C)C	100	100	100	100	97.5	100	100	100
COC(=O)[C@H]1[C@H](C=Cc2cccc(OC)c2)C1(C)C	95	92.5	97.5	92	92.5	75	82.5	
COC(=O)[C@H]1[C@H](C=Cc2ccccc2OC)C1(C)C	95	95	95	100	95	62.5	87.5	100
COC(=O)[C@@H]1[C@@H](C=O)C1(C)C	67.5	97.5	45	67	42.5	50	90	71
COC(=O)[C@H]1[C@H](C=O)C1(C)C	47.5	100	47.5	79.33	45	27.5	100	96
CC1(C)C2COC(=O)C21 (stereo not given)	100	100	90	100	85	100	100	100
COC(=O)[C@H]1[C@H](C=Cc2ccccc2Cl)C1(C)C (mixture of isomers)	100	97.5	90	67	82.5	100	97.5	67
CC1(C)C(C=C(Cl)Cl)C1C(=O)OCc1cccc(Oc2ccccc2)c1 (stereo not given) [PERMETHRIN]	100	100	90	87.5	85.5	100	100	97.5
